Source: ChEMBL document CHEMBL1681762, “Application of plant allylpolyalkoxybenzenes in synthesis of antimitotic phenstatin analogues” (2011)

Columns and labels:
Type in all cases: functional
[1] = tested on: Paracentrotus lividus; assay: Antiproliferative activity against sea urchin embryo assessed as cleavage alteration after 10 to 15 mins fertilization 45 to 60 mins before first mitotic cycle completion
In short: (§1)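 Phenotypic in vivo assay on fertilized sea urchin eggs, scored for cleavage alteration or arrest. Reported value is the effective threshold concentration (EC), from duplicate measurements.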

[2] = tested on: Paracentrotus lividus; assay: tubulin-destabilizing activity in sea urchin embryo assessed as embryo spinning treated immediately 8 to 10 hrs after fertilization
In short: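 Free-swimming sea urchin blastulae were treated and monitored for behavioural change. Reported value is the effective threshold concentration (EC), from duplicate measurements.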

[3] = tested on: Paracentrotus lividus; assay: Antiproliferative activity against sea urchin embryo assessed as cleavage arrest after 10 to 15 mins fertilization 45 to 60 mins before first mitotic cycle completion; in short: as §1

| SMILES | EC [1] [µM] | EC [2] [µM] | EC [3] [µM] |
| --- | --- | --- | --- |
| COc1ccc(C(=O)c2cc3c(c(OC)c2OC)OCO3)cc1O | 1 | >5 | 4 |
| COc1ccc(C(=O)c2cc(OC)c3c(c2OC)OCO3)cc1O | 2 | >5 | >4 |
| COc1ccc(C(=O)c2cc(OC)c3c(c2)OCO3)cc1O | 0.001 | 0.1 | 0.01 |
| COc1ccc(C(=O)c2cc(OC)c(OC)c(OC)c2OC)cc1O | 2 | >5 | >4 |
| COc1ccc(C(=O)c2ccc3c(c2)OCCO3)cc1O | 0.1 | >5 | 0.2 |
| COc1ccc(C(=O)c2ccc3c(c2)OCCO3)cc1 | 0.5 | >5 | 1 |
| COc1ccc(/C=C\c2cc(OC)c(OC)c(OC)c2)cc1O [COMBRETASTATIN A4] | 0.002 | 0.05 | 0.01 |
| COc1ccc(/C=C\c2cc(OC)c3c(c2)OCO3)cc1O [Combretastatin A-2] | 0.002 | 0.05 | 0.01 |
| COc1ccc(C(=O)c2cc(OC)c(OC)c(OC)c2)cc1O [PHENSTATIN] | 0.01 | 0.5 | 0.05 |
